Measurements from ChEMBL document CHEMBL1795311, “Synthesis, antiproliferative activity, and mechanism of action of a series of 2-{[(2E)-3-phenylprop-2-enoyl]amino}benzamides” (Eur J Med Chem, 2011).

Legend:
[1] = tested on: SW-620; experiment: Growth inhibition of human SW620 cells after 48 hrs by SRB assay; assay type: functional; conditions: SW-620, 48 h
How it was run: (§1)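 Run by the NCI Developmental Therapeutics Program: cells in RPMI 1640 with 5% FBS and 2 mM L-glutamine, plated at 5000–40,000 cells/well and grown 24 h before dosing. Drug (DMSO stock) given at five concentrations for 48 h at 37 °C, 5% CO2. Adherent cells fixed with cold TCA, stained with 0.4% SRB and read at 515 nm. GI50, TGI and LC50 taken from the time-zero, control and treated absorbances.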

[2] = tested on: NCI-H226; experiment: Growth inhibition of human NCI-H226 cells after 48 hrs by SRB assay; assay type: functional; conditions: NCI-H226, 48 h
How it was run: (§2)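 NCI DTP panel cells grown in RPMI 1640 with 5% FBS and 2 mM L-glutamine, preincubated 24 h, then given five concentrations (10-fold or ½-log dilutions from DMSO stock) for 48 h at 37 °C. Cells fixed with TCA, stained with SRB, absorbance read at 515 nm, with time-zero plates as reference.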

[3] = tested on: 786-0; experiment: Growth inhibition of human 786-0 cells after 48 hrs by SRB assay; assay type: functional; conditions: 786-0, 48 h; how it was run: as §2
[4] = tested on: HCC 2998; experiment: Growth inhibition of human HCC2998 cells after 48 hrs by SRB assay; assay type: functional; conditions: HCC 2998, 48 h; how it was run: as §2
[5] = tested on: HL-60; experiment: Growth inhibition of human HL60 cells after 48 hrs by SRB assay; assay type: functional; conditions: HL-60, 48 h; how it was run: as §2
[6] = tested on: HOP-62; experiment: Growth inhibition of human HOP62 cells after 48 hrs by SRB assay; assay type: functional; conditions: HOP-62, 48 h; how it was run: as §2
[7] = tested on: SF-539; experiment: Growth inhibition of human SF539 cells after 48 hrs by SRB assay; assay type: functional; conditions: SF-539, 48 h; how it was run: as §2
[8] = tested on: T47D; experiment: Growth inhibition of human T47D cells after 48 hrs by SRB assay; assay type: functional; how it was run: as §1
[9] = tested on: UACC-257; experiment: Growth inhibition of human UACC257 cells after 48 hrs by SRB assay; assay type: functional; conditions: UACC-257, 48 h; how it was run: as §1
[10] = tested on: MDA-MB-468; experiment: Growth inhibition of human MDA-MB-468 cells after 48 hrs by SRB assay; assay type: functional; conditions: MDA-MB-468, 48 h; how it was run: as §2
[11] = tested on: SF-295; experiment: Growth inhibition of human SF295 cells after 48 hrs by SRB assay; assay type: functional; conditions: SF-295, 48 h; how it was run: as §2
[12] = tested on: K562; experiment: Growth inhibition of human K562 cells after 48 hrs by SRB assay; assay type: functional; conditions: K562, 48 h; how it was run: as §2
[13] = tested on: HCT-116; experiment: Growth inhibition of human HCT116 cells after 48 hrs by SRB assay; assay type: functional; conditions: HCT-116, 48 h; how it was run: as §2
[14] = tested on: BT-549; experiment: Growth inhibition of human BT549 cells after 48 hrs by SRB assay; assay type: functional; conditions: BT-549, 48 h; how it was run: as §2
[15] = tested on: OVCAR-8; experiment: Growth inhibition of human OVCAR8 cells after 48 hrs by SRB assay; assay type: functional; conditions: OVCAR-8, 48 h; how it was run: as §2
[16] = tested on: A498; experiment: Growth inhibition of human A498 cells after 48 hrs by SRB assay; assay type: functional; conditions: A498, 48 h; how it was run: as §2
[17] = tested on: HCT-15; experiment: Growth inhibition of human HCT15 cells after 48 hrs by SRB assay; assay type: functional; conditions: HCT-15, 48 h; how it was run: as §2
[18] = tested on: SK-OV-3; experiment: Growth inhibition of human SKOV3 cells after 48 hrs by SRB assay; assay type: functional; conditions: SK-OV-3, 48 h; how it was run: as §1
[19] = tested on: M14; experiment: Growth inhibition of human M14 cells after 48 hrs by SRB assay; assay type: functional; conditions: M14, 48 h; how it was run: as §2
[20] = tested on: HOP-92; experiment: Growth inhibition of human HOP92 cells after 48 hrs by SRB assay; assay type: functional; conditions: HOP-92, 48 h; how it was run: as §2
[21] = tested on: LOX IMVI; experiment: Growth inhibition of human LOXIMVI cells after 48 hrs by SRB assay; assay type: functional; how it was run: as §2
[22] = tested on: K562; experiment: Antiproliferative activity against human K562 cells at 10 uM after 48 hrs by trypan blue assay; assay type: functional; conditions: K562, 48 h, read-out: GI
[23] = tested on: Malme-3M; experiment: Growth inhibition of human MALME-3M cells after 48 hrs by SRB assay; assay type: functional; how it was run: as §2
[24] = tested on: UACC-62; experiment: Growth inhibition of human UACC62 cells after 48 hrs by SRB assay; assay type: functional; conditions: UACC-62, 48 h; how it was run: as §1
[25] = tested on: SN12C; experiment: Growth inhibition of human SN12C cells after 48 hrs by SRB assay; assay type: functional; how it was run: as §1
[26] = tested on: PC-3; experiment: Growth inhibition of human PC3 cells after 48 hrs by SRB assay; assay type: functional; conditions: PC-3, 48 h; how it was run: as §2
[27] = tested on: HT-29; experiment: Growth inhibition of human HT-29 cells after 48 hrs by SRB assay; assay type: functional; conditions: HT-29, 48 h; how it was run: as §2
[28] = tested on: COLO 205; experiment: Growth inhibition of human COLO205 cells after 48 hrs by SRB assay; assay type: functional; conditions: COLO 205, 48 h; how it was run: as §2
[29] = tested on: NCI/ADR-RES; experiment: Growth inhibition of human NCI/ADR-RES cells after 48 hrs by SRB assay; assay type: functional; how it was run: as §2
[30] = tested on: MDA-MB-435; experiment: Growth inhibition of human MDA-MB-435 cells after 48 hrs by SRB assay; assay type: functional; conditions: MDA-MB-435, 48 h; how it was run: as §2
[31] = tested on: ACHN; experiment: Growth inhibition of human ACHN cells after 48 hrs by SRB assay; assay type: functional; how it was run: as §2
[32] = tested on: MCF7; experiment: Growth inhibition of human MCF7 cells after 48 hrs by SRB assay; assay type: functional; conditions: MCF7, 48 h; how it was run: as §2
[33] = Growth inhibition of human Hs 578T cells after 48 hrs by SRB assay; assay type: functional; how it was run: as §2
[34] = tested on: OVCAR-5; experiment: Growth inhibition of human OVCAR5 cells after 48 hrs by SRB assay; assay type: functional; conditions: OVCAR-5, 48 h; how it was run: as §2
[35] = tested on: SNB-19; experiment: Growth inhibition of human SNB19 cells after 48 hrs by SRB assay; assay type: functional; conditions: SNB-19, 48 h; how it was run: as §1
[36] = tested on: EKVX; experiment: Growth inhibition of human EKVX cells after 48 hrs by SRB assay; assay type: functional; how it was run: as §2
[37] = tested on: UO-31; experiment: Growth inhibition of human UO31 cells after 48 hrs by SRB assay; assay type: functional; conditions: UO-31, 48 h; how it was run: as §1
[38] = tested on: SK-MEL-5; experiment: Growth inhibition of human SK-MEL-5 cells after 48 hrs by SRB assay; assay type: functional; conditions: SK-MEL-5, 48 h; how it was run: as §1
[39] = tested on: OVCAR-3; experiment: Growth inhibition of human OVCAR3 cells after 48 hrs by SRB assay; assay type: functional; conditions: OVCAR-3, 48 h; how it was run: as §2
[40] = tested on: KM12; experiment: Growth inhibition of human KM12 cells after 48 hrs by SRB assay; assay type: functional; conditions: KM12, 48 h; how it was run: as §2
[41] = tested on: CAKI-1; experiment: Growth inhibition of human Caki1 cells after 48 hrs by SRB assay; assay type: functional; conditions: CAKI-1, 48 h; how it was run: as §2
[42] = tested on: IGROV-1; experiment: Growth inhibition of human IGROV1 cells after 48 hrs by SRB assay; assay type: functional; conditions: IGROV-1, 48 h; how it was run: as §2
[43] = tested on: TK-10; experiment: Growth inhibition of human TK10 cells after 48 hrs by SRB assay; assay type: functional; conditions: TK-10, 48 h; how it was run: as §1
[44] = tested on: U-251; experiment: Growth inhibition of human U251 cells after 48 hrs by SRB assay; assay type: functional; conditions: U-251, 48 h; how it was run: as §1
[45] = tested on: NCI-H522; experiment: Growth inhibition of human NCI-H522 cells after 48 hrs by SRB assay; assay type: functional; conditions: NCI-H522, 48 h; how it was run: as §2
[46] = tested on: NCI-H23; experiment: Growth inhibition of human NCI-H23 cells after 48 hrs by SRB assay; assay type: functional; conditions: NCI-H23, 48 h; how it was run: as §2
[47] = tested on: A549; experiment: Growth inhibition of human A549 cells after 48 hrs by SRB assay; assay type: functional; conditions: A549, 48 h; how it was run: as §2
[48] = tested on: DU-145; experiment: Growth inhibition of human DU145 cells after 48 hrs by SRB assay; assay type: functional; conditions: DU-145, 48 h; how it was run: as §2
[49] = tested on: SK-MEL-28; experiment: Growth inhibition of human SK-MEL-28 cells after 48 hrs by SRB assay; assay type: functional; conditions: SK-MEL-28, 48 h; how it was run: as §1
[50] = tested on: CCRF-CEM; experiment: Growth inhibition of human CCRF-CEM cells after 48 hrs by SRB assay; assay type: functional; how it was run: as §2
[51] = tested on: SNB-75; experiment: Growth inhibition of human SNB75 cells after 48 hrs by SRB assay; assay type: functional; conditions: SNB-75, 48 h; how it was run: as §1
[52] = tested on: OVCAR-4; experiment: Growth inhibition of human OVCAR4 cells after 48 hrs by SRB assay; assay type: functional; conditions: OVCAR-4, 48 h; how it was run: as §2
[53] = tested on: K562; experiment: Growth inhibition of human K562 cells after 48 hrs by trypan blue assay; assay type: functional, cell-based; conditions: K562, 48 h
[54] = tested on: MDA-MB-231; experiment: Growth inhibition of human MDA-MB-231 cells after 48 hrs by SRB assay; assay type: functional; conditions: MDA-MB-231, 48 h; how it was run: as §2
[55] = tested on: MOLT-4; experiment: Growth inhibition of human MOLT4 cells after 48 hrs by SRB assay; assay type: functional; conditions: MOLT-4, 48 h; how it was run: as §2
[56] = tested on: SF-268; experiment: Growth inhibition of human SF268 cells after 48 hrs by SRB assay; assay type: functional; conditions: SF-268, 48 h; how it was run: as §2
[57] = tested on: NCI-H460; experiment: Growth inhibition of human NCI-H460 cells after 48 hrs by SRB assay; assay type: functional; conditions: NCI-H460, 48 h; how it was run: as §2
[58] = tested on: SK-MEL-2; experiment: Growth inhibition of human SK-MEL-2 cells after 48 hrs by SRB assay; assay type: functional; conditions: SK-MEL-2, 48 h; how it was run: as §1

GI50 [1]: 3.3 µM | GI50 [2]: 7.28 µM | GI50 [3]: 4 µM | GI50 [4]: 6.45 µM | GI50 [5]: 1.77 µM | GI50 [8]: 4.2 µM | GI50 [10]: 3.12 µM | GI50 [12]: 1.11 µM | GI50 [13]: 3.2 µM | GI50 [14]: 4.88 µM | GI50 [15]: 7.49 µM | GI50 [17]: 3.77 µM | GI50 [18]: 2.79 µM | GI50 [26]: 3.97 µM | GI50 [27]: 2.31 µM | GI50 [28]: 1.84 µM | GI50 [30]: 0.66 µM | GI50 [31]: 13.5 µM | GI50 [32]: 3.48 µM | GI50 [34]: 8.2 µM | GI50 [38]: 1.01 µM | GI50 [39]: 2.18 µM | GI50 [44]: 4.13 µM | GI50 [45]: 2.83 µM | GI50 [46]: 3.38 µM | GI50 [47]: 5.81 µM | GI50 [48]: 3.66 µM | GI50 [49]: 5.24 µM | GI50 [50]: 2.36 µM | GI50 [52]: 11.4 µM | IC50 [53]: 5.5 µM | GI50 [54]: 7.26 µM | GI50 [55]: 3.56 µM | GI50 [57]: 3.59 µM | GI50 [58]: 4.75 µM
SMILES: Cc1ccc(NC(=O)/C=C/c2ccccc2)c(C(N)=O)c1
GI50 [6]: 7.74 µM | GI50 [7]: 2.05 µM | GI50 [9]: 17 µM | GI50 [11]: 3.14 µM | GI50 [16]: 5.56 µM | GI50 [19]: 2.35 µM | GI50 [20]: 11.4 µM | GI50 [21]: 7.65 µM | inhibition of growth at 10 µM [22]: 65.4% | GI50 [23]: 7.59 µM | GI50 [24]: 3.77 µM | GI50 [25]: 9.63 µM | GI50 [29]: 2.79 µM | GI50 [33]: 1.94 µM | GI50 [35]: 5.69 µM | GI50 [36]: 5.18 µM | GI50 [37]: 9.62 µM | GI50 [40]: 2.94 µM | GI50 [41]: 8.92 µM | GI50 [42]: 4.37 µM | GI50 [43]: 25.8 µM | GI50 [51]: 3.18 µM | GI50 [56]: 10.9 µM
